Calls of active or inactive are those of the source. The calls are words filed in the database; no cut-off is given here.
Key:
[1] = molecular target: T1, Protein deacetylase HDAC6 (Homo sapiens) (UniProt Q9UBN7); experiment: Inhibition of full length human N-terminal GST-tagged HDAC6 expressed in baculovirus infected sf9 cells at 50 to 100 uM using HDAC substrate 3 preincubated for 5 mins followed by substrate addition measured after 30 mins by fluorescence assay
T1 sequence (whole entry): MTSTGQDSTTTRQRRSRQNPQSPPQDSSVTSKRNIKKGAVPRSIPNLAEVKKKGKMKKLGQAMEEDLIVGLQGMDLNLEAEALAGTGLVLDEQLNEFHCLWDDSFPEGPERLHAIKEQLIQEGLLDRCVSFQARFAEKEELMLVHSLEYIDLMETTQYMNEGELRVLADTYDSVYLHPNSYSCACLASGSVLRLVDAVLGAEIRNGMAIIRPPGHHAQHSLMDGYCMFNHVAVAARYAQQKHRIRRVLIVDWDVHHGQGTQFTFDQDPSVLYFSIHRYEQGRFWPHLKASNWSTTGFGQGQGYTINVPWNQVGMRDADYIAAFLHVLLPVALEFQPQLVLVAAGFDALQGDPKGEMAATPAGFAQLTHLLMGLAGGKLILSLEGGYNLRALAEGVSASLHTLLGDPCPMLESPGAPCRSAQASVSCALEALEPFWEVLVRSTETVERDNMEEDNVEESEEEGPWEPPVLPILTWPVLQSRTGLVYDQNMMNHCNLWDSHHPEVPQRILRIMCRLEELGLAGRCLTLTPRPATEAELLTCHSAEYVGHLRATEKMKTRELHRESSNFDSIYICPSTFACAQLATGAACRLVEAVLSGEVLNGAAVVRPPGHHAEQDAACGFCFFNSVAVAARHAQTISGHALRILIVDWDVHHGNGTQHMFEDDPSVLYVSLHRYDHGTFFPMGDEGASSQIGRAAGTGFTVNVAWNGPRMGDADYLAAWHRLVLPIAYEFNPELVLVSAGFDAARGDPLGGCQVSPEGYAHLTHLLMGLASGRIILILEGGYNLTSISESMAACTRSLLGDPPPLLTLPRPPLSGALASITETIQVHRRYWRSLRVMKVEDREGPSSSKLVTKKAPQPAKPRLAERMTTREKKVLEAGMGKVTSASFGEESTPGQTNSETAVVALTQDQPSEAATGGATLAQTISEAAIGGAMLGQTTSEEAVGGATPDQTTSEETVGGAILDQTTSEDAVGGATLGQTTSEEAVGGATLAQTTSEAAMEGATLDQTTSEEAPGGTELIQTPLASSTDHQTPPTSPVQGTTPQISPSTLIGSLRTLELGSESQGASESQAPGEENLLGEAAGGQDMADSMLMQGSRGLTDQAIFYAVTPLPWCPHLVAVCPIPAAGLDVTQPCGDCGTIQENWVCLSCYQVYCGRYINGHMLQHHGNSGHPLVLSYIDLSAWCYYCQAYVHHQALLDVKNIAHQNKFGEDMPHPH
How it was run: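 Inhibitor pre-incubated 5 min, then HDAC substrate 3 (20 μM) added, 30 min at 37 °C. Developer added for 15 min at room temperature; fluorescence read at ex/em 360/460 nm. Activity relative to no-inhibitor wells, with 200 μM SAHA as 0%. Run in triplicate.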

[2] = test system: Escherichia coli; experiment: Inhibition of NDM1 in Escherichia coli isolate Ah8.71 assessed as potentiation of imipenem-induced antibacterial activity by measuring imipenem MIC at 100 mg/L after 18 to 20 hrs by broth microdilution assay (reference value: 16 mg/L)
[3] = molecular target: Metallo-beta-lactamase type 2 (Klebsiella pneumoniae) (UniProt C7C422); experiment: Inhibition of NDM1 in Klebsiella pneumoniae isolate Pd1.54 assessed as potentiation of imipenem-induced antibacterial activity by measuring imipenem MIC at 100 mg/L after 18 to 20 hrs by broth microdilution assay (reference value: 8 mg/L)
[4] = test system: Escherichia coli; experiment: Effect on growth of Escherichia coli isolate Ah8.74 at 100 mg/L after 18 to 20 hrs by broth microdilution assay
How it was run: (§1)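 Mueller-Hinton broth microdilution per CLSI, triplicate. blaNDM-1 clinical isolates grown from OD600 0.1 to 0.224 (~1–2 × 10^8 CFU/mL), diluted 3 μL into 4997 μL MH, and 100 μL added to 100 μL of compound (100 mg/L) alone. Incubated 37 °C for 18–20 h, then scored for growth.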

[5] = molecular target: Metallo-beta-lactamase type 2 (Klebsiella pneumoniae) (UniProt C7C422); experiment: Inhibition of NDM1 in Klebsiella pneumoniae isolate Pd1.48 assessed as potentiation of imipenem-induced antibacterial activity by measuring imipenem MIC at 100 mg/L after 18 to 20 hrs by broth microdilution assay (reference value: 8 mg/L)
[6] = test system: Klebsiella pneumoniae; experiment: Effect on growth of Klebsiella pneumoniae isolate Pd1.49 at 100 mg/L after 18 to 20 hrs by broth microdilution assay; how it was run: as §1
[7] = molecular target: 72 kDa type IV collagenase (Homo sapiens) (UniProt P08253); experiment: Inhibition of human MMP2 (Tyr110 to Asp452 residues) expressed in yeast at 50 to 100 uM using Mca-Pro-LeuGly-Leu-Dpa-Ala-Arg-NH2.AcOH as substrate preincubated for 30 mins followed by substrate addition measured after 20 mins by fluorescence assay relative to control
How it was run: (§2)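 Human recombinant MMP-2 (1.16 U/well) or MMP-12 (0.007 U/well) in 50 mM HEPES, 10 mM CaCl2, 0.05% Brij-35, pH 7.5. Enzyme and inhibitor pre-incubated 30 min at 37 °C, then OmniMMP fluorogenic substrate (4 μM) added. Fluorescence rise followed 20 min at ex/em 320/400 nm. Activity relative to no-inhibitor wells, with 200 μM NSA as 0%. Run in triplicate.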

[8] = test system: Bacteria; experiment: Binding affinity to bacterial NDM-1 expressed in Escherichia coli BL21(DE3) assessed as Zn2+ stripping at
How it was run: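 NDM-1 (8 μM final) in 50 mM HEPES pH 7.5 mixed with compound at 0–128 μM for 30 min. Then dialyzed 4 h against metal-free 50 mM HEPES pH 7.5. Residual Zn(II) measured by ICP-AES at 213.856 nm.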

[9] = molecular target: Macrophage metalloelastase (Homo sapiens) (UniProt P39900); experiment: Inhibition of human MMP12 (Phe99 to Leu271 residues) expressed in Escherichia coli at 50 to 100 uM using Mca-Pro-LeuGly-Leu-Dpa-Ala-Arg-NH2.AcOH as substrate preincubated for 30 mins followed by substrate addition measured after 20 mins by fluorescence assay relative to control; how it was run: as §2
[10] = test system: Bacteria; experiment: Binding affinity to bacterial CoCoNDM-1 expressed in Escherichia coli BL21(DE3) assessed as CoCoNDM-1-compound ternary complex formation at 1 equiv by 1H NMR spectroscopic method
How it was run: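 Apo-NDM-1 concentrated to ~1 mM and loaded with 2 equiv CoCl2. Samples in 50 mM HEPES, 150 mM NaCl, 10% D2O, pH 6.8. Compounds from 50–100 mM DMSO stocks titrated in ~5 μL aliquots. 1H spectra recorded at 292 K, 300.16 MHz.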

Metallo-beta-lactamase type 2 (Klebsiella pneumoniae), sequence (C7C422 whole entry): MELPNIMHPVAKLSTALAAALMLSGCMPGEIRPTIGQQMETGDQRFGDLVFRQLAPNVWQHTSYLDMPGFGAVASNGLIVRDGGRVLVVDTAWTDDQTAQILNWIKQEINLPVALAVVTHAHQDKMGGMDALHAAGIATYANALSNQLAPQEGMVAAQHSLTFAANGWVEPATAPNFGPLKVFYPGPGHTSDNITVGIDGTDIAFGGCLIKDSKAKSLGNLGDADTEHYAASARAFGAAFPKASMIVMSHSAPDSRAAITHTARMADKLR
Macrophage metalloelastase (Homo sapiens), sequence (P39900 106-470 limits assumed): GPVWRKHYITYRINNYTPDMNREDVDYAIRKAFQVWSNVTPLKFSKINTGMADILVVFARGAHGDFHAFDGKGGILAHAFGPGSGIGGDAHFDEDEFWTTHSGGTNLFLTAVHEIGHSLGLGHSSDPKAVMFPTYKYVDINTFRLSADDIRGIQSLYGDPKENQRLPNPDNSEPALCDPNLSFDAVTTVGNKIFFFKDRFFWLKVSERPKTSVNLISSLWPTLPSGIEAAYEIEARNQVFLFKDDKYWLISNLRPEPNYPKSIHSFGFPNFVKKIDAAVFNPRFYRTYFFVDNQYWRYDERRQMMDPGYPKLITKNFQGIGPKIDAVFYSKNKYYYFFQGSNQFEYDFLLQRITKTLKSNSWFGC
72 kDa type IV collagenase (Homo sapiens), sequence (P08253 110-660 limits assumed): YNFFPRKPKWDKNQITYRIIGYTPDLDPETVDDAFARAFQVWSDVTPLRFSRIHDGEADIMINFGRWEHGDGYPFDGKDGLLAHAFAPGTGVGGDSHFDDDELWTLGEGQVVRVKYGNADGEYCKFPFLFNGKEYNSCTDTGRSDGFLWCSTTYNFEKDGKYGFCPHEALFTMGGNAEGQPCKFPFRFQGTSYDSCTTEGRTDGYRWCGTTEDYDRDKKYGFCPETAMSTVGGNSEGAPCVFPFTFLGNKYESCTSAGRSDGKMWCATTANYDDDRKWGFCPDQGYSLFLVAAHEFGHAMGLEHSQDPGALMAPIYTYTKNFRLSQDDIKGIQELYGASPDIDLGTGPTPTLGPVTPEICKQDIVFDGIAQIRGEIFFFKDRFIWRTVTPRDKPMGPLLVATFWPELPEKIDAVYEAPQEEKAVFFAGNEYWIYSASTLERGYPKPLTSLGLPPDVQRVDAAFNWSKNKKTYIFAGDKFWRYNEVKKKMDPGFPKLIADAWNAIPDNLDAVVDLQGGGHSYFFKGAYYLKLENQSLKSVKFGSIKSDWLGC

Nc1cccc(-c2cc(C(=O)O)nc(C(=O)O)c2)c1
inhibition [1]: < 50% | MIC [2]: 1 µg/mL | MIC [3]: 0.5 µg/mL | Activity [4]: Non-Toxic | MIC [5]: 0.5 µg/mL | Activity [6]: Non-Toxic | inhibition [7]: < 50% | Activity [8]: inactive | inhibition [9]: < 50% | Activity [10]: Active
